Measured values published in publication PMC7945681 (Journal of materials chemistry. B, 2020).

Columns and labels:
human VCAM1 = assay: SPR measurement of peptide-VCAM1 binding; details: for ∣ΔΔGB∣: ∣ΔGB,trans – ΔGB,cis∣ from SPR values
Procedure, shortened: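 Peptide-functionalised gold sensor chips, with three sensors per ligand and ligand density measured by variable angle spectroscopic ellipsometry. Chip-bound peptide was conditioned to cis or trans isomer, then exposed to human VCAM1 at 0.01–1 mg mL−1 in PBS. KD was determined for each isomer.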

VCAM1^+ BMECs = format: cell-based, human; details: for co-localization of the cis isomer with anti-VCAM1 antibody: VCAM1^+ BMECs, confocal microscopy

| Substance | KD,trans/KD,cis (human VCAM1; affinity shift between trans and cis isomers, SPR) | ∣ΔΔGB∣ (human VCAM1) | binding to BMECs in trans configuration (VCAM1^+ BMECs; BMEC labelling, fluorescence microscopy) | co-localization of the cis isomer with anti-VCAM1 antibody (VCAM1^+ BMECs) |
| --- | --- | --- | --- | --- |
| cycloAZOB[G-VHAKQHRN-K*] (sidechain bridge or staple) | ~ 130 | 2.93 | negligible binding | clear co-localization |
| cycloAZOB[G-VHAKQHRN-K*]-K(Biotin) (sidechain bridge or staple) |  |  |  | co-localization with anti-VCAM1 antibodies in cis configuration |
| cycloAZOB[G-VHNKQHRP-K*] (sidechain bridge or staple) |  | 1.84 |  |  |
| cycloAZOB[G-VHPKQHRP-K*] (sidechain bridge or staple) |  | 1.52 |  |  |
| cycloAZOB[G-VHPKQHRS-K*] (sidechain bridge or staple) |  | 2.52 |  |  |
